Screening results from PubChem BioAssay.
Only some compounds are listed: those with a hit (about 5.8% of all), similar ones and a draw of the others.
PLK1 PBD inh = Plk1 polo box domain binding inhibitors, primary screen, biochemical, fluorescence polarization; Serine/threonine-protein kinase PLK1 (Homo sapiens), P53350; Plk1 PBD phosphopeptide binding; inhibition, %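 (tested at about 20 µM)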; hit rate 0.13% among 97,000; AID 693, 2007; in the data active = inhibition above about 34%, passing the limit was not always enough
Target sequence (P53350 whole entry, looked up, the tested form may be a part): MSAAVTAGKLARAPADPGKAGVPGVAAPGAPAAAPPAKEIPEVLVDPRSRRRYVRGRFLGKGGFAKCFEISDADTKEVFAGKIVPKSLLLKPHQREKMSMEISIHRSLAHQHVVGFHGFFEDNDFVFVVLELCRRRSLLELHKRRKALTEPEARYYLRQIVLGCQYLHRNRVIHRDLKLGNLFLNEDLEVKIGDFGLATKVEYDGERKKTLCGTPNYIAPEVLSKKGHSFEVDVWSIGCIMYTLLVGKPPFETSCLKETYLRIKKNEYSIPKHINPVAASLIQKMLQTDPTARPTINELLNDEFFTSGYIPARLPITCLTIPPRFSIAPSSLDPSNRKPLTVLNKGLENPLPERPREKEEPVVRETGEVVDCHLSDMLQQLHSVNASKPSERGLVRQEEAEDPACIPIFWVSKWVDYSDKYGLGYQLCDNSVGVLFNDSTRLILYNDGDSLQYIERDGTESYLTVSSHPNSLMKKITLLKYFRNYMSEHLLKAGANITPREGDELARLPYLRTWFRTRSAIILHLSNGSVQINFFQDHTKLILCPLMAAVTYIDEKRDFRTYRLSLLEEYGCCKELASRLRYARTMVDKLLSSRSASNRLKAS
Pyk2 oligo antag = antagonists of Pyk2 self-association, primary screen, Q293 cells, FERM NanoBiT luminescence, HTS | stronger effect = lower value | Protein-tyrosine kinase 2-beta (Homo sapiens), Q14289 | z-score (the deposit names both 25 µM and 10 µM) | hit rate 0.83% among 99,000;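 active = Z-score of -3 or lower, scaled per plate to the spread of control and sample wells; inactive = z-score above -3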;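 note: negative z-score means lost luminescence so less FERM oligomerization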
Cav3 T inh = Cav3.2 calcium influx blockers – cell-based, Fluo-4 calcium fluorescence, FDSS, MLSMR library, primary screen; Voltage-dependent T-type calcium channel subunit alpha-1H (Homo sapiens), O95180; Cav3.2-expressing cells; stronger effect = lower value; B-score at 10 µM; hit rate 4% among 100,000;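 active = single-dose well whose peak fluorescence ratio is a statistical outlier from its plate by either plate-standardised score or position-corrected B-score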
Rev-RRE block = HIV-1 Rev-RRE binding inhibitors, primary screen, biochemical, FRET, protein-RNA interaction | P05866 | Rev peptide-RRE RNA binding | inhibition, % at 8 µM | hit rate 0.79% among 97,000;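 active = inhibition above the screen-wide mean plus 3 SD, cut at about 35% in these data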
Target sequence (P05866 whole entry, looked up): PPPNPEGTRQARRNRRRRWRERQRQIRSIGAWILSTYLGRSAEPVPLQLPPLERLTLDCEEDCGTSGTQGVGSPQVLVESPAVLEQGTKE
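Assay system: labelled RRE RNA duplex and labelled Rev peptide / Medium: HEPES pH 7.5 salt buffer with EDTA / Reagent: labelled Rev peptide / Schedule: 5 + 15 min at 25 °C / Signal: FRET, excitation 480 nm, emission 540 nm donor and 671 nm acceptor / Benchmarks: DMSO and neomycin B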
PLK1 kinase inh = human PLK1 kinase inhibitors, primary screen, biochemical, TR-FRET. hit rate 0.53% among 97,000. inhibition, % at 10 µM. recombinant PLK1 kinase, TR-FRET peptide phosphorylation;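 active = inhibition of 50% or more in the single-concentration screen; inactive = inhibition below 50%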
FAK blocker = FAK kinase inhibitors, primary screen, biochemical; Focal adhesion kinase 1 (Homo sapiens), Q05397; biochemical FAK kinase activity assay; inhibition, %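 (tested at 7 µM)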; hit rate 0.84% among 97,000; AID 727, 2007; in the data active = inhibition above about 19%
Of the large screens only hits and unclear results are named; the others gave an inactive call; [ ] = another dose, or the depositor's remark.

N#Cc1c(C(F)(F)F)cc(-c2ccc(Cl)cc2)[nH]c1=O	Cav3 T inh -8.7
Clc1ccc(CN(CC2CCCO2)C(c2cccs2)c2nnnn2C2CCCC2)cc1 (stereo unspecified)	Cav3 T inh -8.1
CCn1nc(C)c(/C=N\NC(=O)c2ccc3c(c2)OCO3)c1C	none
COc1ccc(NC(=S)Nc2cccc(S(=O)(=O)N3CCCCC3)c2)cc1	none (no result: PLK1 PBD inh, Cav3 T inh, Rev-RRE block, PLK1 kinase inh, FAK blocker)
CCOc1cc(C2C(C(=O)OCC(C)C)=C(C)N=C3SCCC(=O)N32)ccc1OC(C)=O (stereo unspecified)	none
CCn1cc(C(=O)NCc2ccco2)c(=O)c2cc(S(=O)(=O)N3CC(C)CC(C)C3)ccc21 (stereo unspecified)	Cav3 T inh -8.1
Cn1cccc1Cc1nnc(SCC(=O)N2CCCC2)n1CCc1ccccc1	none (no result: Pyk2 oligo antag)
C=CCn1c(C)c(C(C)=O)c(N2CCCC2)nc1=S	none
CCCn1nc2cc(C(=O)NCCc3cccs3)ccc2c1OCC	none (no result: Pyk2 oligo antag)
CCCC(C)NS(=O)(=O)c1ccc(OC)c(C)c1 (stereo unspecified)	none
COC(=O)Nc1nc2c(s1)CCCC2	none (no result: PLK1 PBD inh, Rev-RRE block, PLK1 kinase inh, FAK blocker)
c1ccc(C2(CNc3ccccn3)CCCC2)cc1	none
CCN(CC)C(=O)Nc1c(C)n(C)n(-c2ccccc2)c1=O	PLK1 kinase inh 54.7
Cc1cccc(N(CC(=O)NC2CCCCC2)C(=O)CCC(=O)Nc2ccccn2)c1	Cav3 T inh -4.2 (no result: PLK1 PBD inh, Pyk2 oligo antag, Rev-RRE block, PLK1 kinase inh, FAK blocker)
N#CC1=C(N)SC(N)=C(C#N)C1c1ccoc1	Rev-RRE block 85.8[fluorescence artefact?] (no result: Pyk2 oligo antag)
O=C(c1ccco1)N1CCN(C(=O)N2c3ccccc3Sc3ccccc32)CC1	none
O=C1N[C@@H](Cc2ccccc2)C(=O)N2[C@@H]1C[C@]1(Br)c3ccccc3N(S(=O)(=O)c3ccccc3)[C@H]21	none (no result: PLK1 PBD inh, Pyk2 oligo antag, Rev-RRE block, PLK1 kinase inh, FAK blocker)
O=C(COC(=O)C1(c2ccc(F)cc2)CCCC1)N1CCN(C(=O)c2ccco2)CC1	Cav3 T inh -5.4
COC(=O)c1sc(N2C(=O)c3oc4ccccc4c(=O)c3C2c2cccs2)nc1C (stereo unspecified)	none (no result: Cav3 T inh)
COc1cccc(-c2cc(C(=O)Nc3c(C)nn(Cc4ccccc4C)c3C)no2)c1	Cav3 T inh -3.9
COc1cccc(NC(=O)N2CCC(C(N)=O)(N3CCCCC3)CC2)c1	PLK1 kinase inh 66
Cc1nnc(NC(=O)CSc2nc3c(c(=O)n2C)SC(C)C3)s1 (stereo unspecified)	none (no result: Pyk2 oligo antag)
CCC1=NN(C(=O)c2ccc(C)cc2)C(O)(c2ccc(Br)cc2)C1 (stereo unspecified)	none (no result: PLK1 PBD inh, Cav3 T inh, Rev-RRE block, PLK1 kinase inh, FAK blocker)
Cc1ccc2nc(SCc3ccc([N+](=O)[O-])cc3)[nH]c2c1	Cav3 T inh -5.8
CCN(CCCNC(=O)CCCn1c(=O)[nH]c2ccccc2c1=O)c1cccc(C)c1	Cav3 T inh -5.5
CN1CCN(c2ccc([N+](=O)[O-])cc2C(=O)c2ccc(Br)cc2)CC1	none
CCN1CCN(Cc2c(C)[nH]c3ccc(OC)cc3c2=O)CC1	none (no result: Cav3 T inh)
Cc1ccc(C2CC(C(F)(F)F)n3nc(C(=O)NCC4CCCO4)cc3N2)cc1 (stereo unspecified)	none (no result: Pyk2 oligo antag)
Cc1ccc(S(=O)(=O)N2CCN(S(=O)(=O)c3ccc4c(c3)OCCO4)CC2)cc1	none
FC(F)(F)c1nc(-c2cccs2)ncc1-c1nnnn1-c1ccc(Cl)cc1	Pyk2 oligo antag -3.1
O=C(CSc1nnc2scc(-c3ccccc3)n12)c1ccc2c(c1)OCCO2	PLK1 kinase inh 59 (no result: Pyk2 oligo antag)
CCOC(=O)C(C(=O)NCCCN1CCOCC1)C1CCCCC1 (stereo unspecified)	FAK blocker 18.9
COC(=O)Cn1c(=NC(=O)CSC(C)=O)sc2ccccc21	Cav3 T inh -6.2 (no result: PLK1 PBD inh, Pyk2 oligo antag, Rev-RRE block, PLK1 kinase inh, FAK blocker)
CNC(=S)NNC(=O)COc1ccccc1C	none
Clc1ccccc1CN(Cc1ccccc1)C(c1cccs1)c1nnnn1C1CCCC1 (stereo unspecified)	none
COc1cccc(-c2cc(C(F)(F)F)nc(N3CCC(C)CC3)n2)c1	Rev-RRE block 41
COc1c(Cl)cc(C(=O)Nc2ccccc2C(=O)O)cc1Cl	Pyk2 oligo antag -3.1
Cc1cccnc1NC(=O)Nc1cccc(C(F)(F)F)c1	none
Cc1cc(C)c(S(=O)(=O)NCC23C=CC(O2)C2C(=O)N(c4ccccc4)C(=O)C23)c(C)c1 (stereo unspecified)	none
CCOC(=O)/C(N)=C/c1ncc(C(F)(F)F)cc1Cl	none
COc1ccc(-c2nnc(SC(C)C(=O)NCc3ccc4c(c3)OCO4)n2Cc2ccco2)cc1 (stereo unspecified)	Cav3 T inh -5.3
O=C(CN(CCc1ccccc1)C(=O)Cn1nnc(-c2cccs2)n1)NCc1ccco1	none
CCc1cc2c(-c3ccccc3)cc(=O)oc2c(CN2CCOCC2)c1O	Cav3 T inh -8.72
CCOc1ccc(C(=O)NC(=S)N(Cc2ccccc2)Cc2ccccc2)cc1	Cav3 T inh -4.63
CC(=O)Nc1cccc2c1C(=O)N(c1cccc(C)c1)C2=O	none
C[C@H]1[C@@H](OC(=O)CCC(=O)O)O[C@@H]2OC3(C)CC[C@H]4[C@H](C)CC[C@@H]1[C@@]24OO3	none (no result: PLK1 PBD inh, Pyk2 oligo antag, Rev-RRE block, PLK1 kinase inh, FAK blocker)
CC(C)=CCSc1nnc([C@@H](NC(=O)OC(C)(C)C)C(C)C)o1	Cav3 T inh -2.9
C=CCn1c(SCCC(=O)O)nc2c1c(=O)n(C)c(=O)n2C	none
Cc1ccc(-c2cc(C(F)F)n3ncc(C(=O)N4CCN(c5ccccn5)CC4)c3n2)cc1	Cav3 T inh -5.3 (no result: Pyk2 oligo antag)
C=CCc1ccc(OCC(O)CO)c(OC)c1 (stereo unspecified)	none (no result: Pyk2 oligo antag, Cav3 T inh)
Cc1ccc(N2C(=O)c3ccccc3NC2C(C)Cc2ccc3c(c2)OCO3)cc1 (stereo unspecified)	Cav3 T inh -4.3
COC(=O)C(C)Sc1nnc(Cc2cc(=O)[nH]c(=O)[nH]2)n1-c1cccc(OC)c1 (stereo unspecified)	none (no result: Pyk2 oligo antag)
COC(/C=C/Nc1ccc(Br)cc1)=C(C#N)C#N	none
O=C(CN(C(=O)Cn1nnc(-c2cccs2)n1)c1ccc2c(c1)OCCO2)NCc1ccccc1	Pyk2 oligo antag -3
COc1ccccc1C(=O)Nc1ccc(S(=O)(=O)N2CCc3ccccc32)cc1	none
CCOc1ccc(C)cc1S(=O)(=O)Nc1ccc(Cl)cn1	none
O=C(Nc1nc2ccccc2s1)C1CC(=O)N(c2ccc(Cl)cc2)C1 (stereo unspecified)	Cav3 T inh -4.7
CCOC(=O)c1c(Nc2ccc(Cl)cc2)sc(/C=C2\C=Nc3ccccc32)c1O	Rev-RRE block 40
Cc1cccc(C(=O)O/N=C(\N)Cc2ccc([N+](=O)[O-])cc2)c1	Cav3 T inh -4.5
CCOc1ccc(C(=O)N2CCN(c3cccc(C)c3C)CC2)cc1	none
CCN1c2ccccc2NC2C1C(C(C)=O)C(=O)N2c1ccc(Cl)cc1 (stereo unspecified)	Rev-RRE block 50
CCCCCCCCC(=O)Nc1cc(C)ccc1OC	none
